Square brackets hold non-standard residues; d marks the D form. Peptide text beside a SMILES is read from it.
Key:
[1] = system: Bcl-2 family proteins, IAPs and caspases in MDA-MB-468 cells; assay: western blots of apoptosis-related proteins and caspases; format: cell-based, human; details: 72 h
Summary of the method: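 MDA-MB-468 cells were treated for 72 h with TAT-NBI1, erlotinib or both at the indicated μM concentrations. Whole-cell extracts were made in 25 mM Tris-HCl pH 7.4, 1 mM EDTA, 1 mM EGTA and 1% SDS with protease and phosphatase inhibitors, and protein was quantified by BCA. Lysates were run on SDS-PAGE, transferred to nitrocellulose and immunoblotted.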

[2] = patients with advance solid tumors; cited from earlier work
SKBr3 cells = assay: MTT and trypan blue cell viability assays; format: cell-based, human
[3] = solubility in culture medium; format: physicochemical
MDA-MB-231 cell line = assay: cell viability IC50 determination; format: cell-based; details: Homo sapiens, MDA-MB-231, read-out: IC50 (MDA-MB-231)
[4] = system: Cyt c release in MDA-MB-468 cells; assay: Cyt c release from mitochondria; format: cell-based, human; details: 48 h; doxorubicin 5 μM
Summary of the method: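 MDA-MB-468 cells were grown as a monolayer in Leibovitz's L-15 with 10% FBS at 37 °C without CO2, then seeded at 125 000 cells/ml. They were exposed to the test compounds for 48 h at the indicated concentrations. Cytochrome c release was quantified with a flow-cytometric cytochrome c release kit per the manufacturer's protocol, and cells were analysed on a flow cytometer.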

[5] = system: caspase-3/7 activity in MDA-MB-231 cells; assay: caspase activation assay in cellular extracts; format: cell-based
Summary of the method: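 MDA-MB-231 cells were grown in Leibovitz's L-15 with 10% FBS at 37 °C without CO2. Cells were co-treated with TAT-NBI1/erlotinib at the indicated μM concentrations, with or without necrostatin-1 (100 μM). Etoposide (25 μM) ± necrostatin-1 served as reference. Caspase-3/7 activation was measured in cellular extracts.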

[6] = system: caspase-3/7 activity in MDA-MB-468 cells; assay: caspase activation assay in cellular extracts; format: cell-based, human
Summary of the method: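 MDA-MB-468 cells were cultured in L-15 with 10% FBS at 37 °C without CO2 and seeded at 125 000 cells/ml. They received TAT-NBI1/erlotinib co-treatment at the indicated μM concentrations, with or without necrostatin-1, for 48 h. Caspase-3/7 activity was then measured in cellular extracts.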

Saos-2 cells = assay: cytochrome c release, immunolocalization; format: cell-based; details: 10 µM, 24 h

Structure (SMILES): C#Cc1cccc(Nc2ncnc3cc(OCCOC)c(OCCOC)cc23)c1 [erlotinib]
- Bim expression [1]: upregulated
- plasma concentration at the steady state [2]: ~5 µM
- change of lethal dose of erlotinib in the presence of TAT-NBI1 (SKBr3 cells): twofold lower
- solubility [3]: ≤ 20 µM
- IC50 (MDA-MB-231 cell line): > 20 µM

Structure (SMILES): COc1cccc2c1C(=O)c1c(O)c3c(c(O)c1C2=O)C[C@@](O)(C(=O)CO)C[C@@H]3O[C@H]1C[C@H](N)[C@H](O)[C@H](C)O1 [doxorubicin]
- Cyt c release to the cytoplasm [4]: Cyt c release to the cytoplasm

Structure (SMILES): CN1C(=O)C(Cc2c[nH]c3ccccc23)NC1=S (stereo not drawn) [nec-1, necrostatin-1]
- effect on TAT-NBI1/erlotinib-induced caspase activation [5]: inhibited
- effect on TAT-NBI1/erlotinib-induced caspase activation [6]: inhibited

Structure (SMILES): CC[C@@H](C)[C@@H](NC(=O)[C@@H](Cc1c[nH]c2ccccc12)NC(=O)[C@@H](CCCNC(=N)N)NC(=O)[C@H](CCC(N)=O)NC(=O)[C@@H]1CCCN1C(=O)[C@H](CCCNC(=N)N)NC(=O)[C@H](CCCNC(=N)N)NC(=O)[C@H](CCCNC(=N)N)NC(=O)[C@H](CCC(N)=O)NC(=O)[C@H](CCCNC(=N)N)NC(=O)[C@H](CCCNC(=N)N)NC(=O)[C@H](CCCCN)NC(=O)[C@H](CCCCN)NC(=O)[C@H](CCCNC(=N)N)NC(=O)CN)C(=O)N[C@H](CCSC)C(=O)N[C@H](Cc1ccc(O)cc1)C(=O)N[C@H](Cc1ccccc1)C(N)=O [TAT-NBI1] (H-GRKKRRQRRRPQ[dR][dW][dI][dM][dY][dF]-NH2; N-terminus and C-terminus assumed)
- mechanism of cell death followed by cytochrome c release to the cytosol (Saos-2 cells): induced cell death by intrinsic, mitochondrial-mediated, apoptosis

Source: publication PMC3481142 (Cell Death & Disease, 2012)
